Screens as filed in PubChem.
MT stabilize HCS – stabilizes microtubules in HeLa cells | % tubulin-high responders, % at 10 µM | HeLa tubulin immunostaining HCS, 24 h; share of cells brighter than vehicle mean+2SD | actives 0.83% (n = 200,000);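 active means plate Z-score above 3 for both tubulin-high and condensed-nucleus cell shares, with cell loss under 80%, at 10 µM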;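 further: anti alpha tubulin signal scored within the nucleus-defined area of each cell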
CHOP inhibitor – inhibitors of CHOP induction in ER stress response; CHO-K1 CHOP-promoter luciferase, tunicamycin-induced, 15-18 h; inhibition, % at 10 µM; actives 3.8% (n = 220,000); AID 2732;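 active means compounds that reduced the stress-induced luciferase reporter signal by more than about 70% of percent inhibition, limit read from the data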;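 further: 0% = tunicamycin plus vehicle and 100% = wells without tunicamycin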
Dynein transport – dynein cargo transport inhibition; 3617.4 mouse cells, GR-EGFP nuclear translocation imaging; test concentration mostly 20 µM; stimulated with dexamethasone, 1 µM; hits give low values; z-score, hits read low; actives 0.47% (n = 220,000); AID 1381;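 active means plate z-score of nuclear minus cytoplasmic receptor signal below a set negative limit, without overly bright fluorescence or cell loss, cut at about -3.5 in these data, passing the limit was not always enough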;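 further: z-score of nuclear minus cytoplasmic ring GR-EGFP intensity difference per well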
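Buffer or medium: tetracycline-free induction medium containing charcoal-stripped FBS / Reagent: dexamethasone agonist, 1.0 µM final, for 30 min / Technique: automated 10x imaging of fixed Hoechst-stained cells / Times: induction 48 h, compound 1 h, agonist 30 min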
Autophagy HCS – alters autophagy in cells; MEF GFP-LC3 puncta imaging; test concentration mostly 10 µM; calls only at 10 µM (by protocol); actives 0.98% (n = 190,000); AID 463193;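 active means percentage of spot-positive cells more than 3 SD above its plate mean, without a fluorescence outlier flag or 80% toxicity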;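 further: spot-positive cell cutoff set from DMSO-treated cells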
b-catenin transl – beta-catenin nuclear translocation modulation; HeLa beta-catenin nuclear translocation, immunofluorescence imaging; nuclear translocation activity, % at 5 µM; actives 0.3% (n = 190,000);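 active means nuclear translocation activity above 50% at 5 µM, with a well cell count of 50 or more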;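 further: per-cell ratio of nuclear to cytoplasmic median beta-catenin stain intensity; plate controls were DMSO negative control for no effect and GSK-3 inhibitor IX positive control for full effect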
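Test system: human HeLa cells, endogenous beta-catenin. Times: 24 h compound exposure, 37°C. Measured by: beta-catenin immunofluorescence imaging with DAPI.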
L major viab – Leishmania major promastigote growth inhibition; actives 9% (n = 200,000); Leishmania major promastigotes, resazurin fluorescence viability; inhibition, % at 10 µM; in the data active means inhibition above about 50%;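 further: promastigotes grown with compound for 44 hours at 28 °C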
An asterisk follows results filed as active. This is a sample that favours compounds with a hit; in the whole collection about 12% have one here.

For Nc1nn(-c2ccccc2)c(N)c1N=Nc1ccccc1F the results were MT stabilize HCS 26*, CHOP inhibitor 8, Dynein transport 0.41, Autophagy HCS inactive, b-catenin transl 1 and L major viab -2.
Screening CC(c1ccco1)N(C(=O)C12CC3(C)CC(C)(CC(C)(C3)C1)C2)c1ccccn1 (stereo not given) returned MT stabilize HCS 4, CHOP inhibitor 86*, Dynein transport -0.71, Autophagy HCS inactive, b-catenin transl -5 and L major viab -1.
Cc1noc(C)c1C(=O)N1CCCC1 was read as MT stabilize HCS 2, CHOP inhibitor -14, Dynein transport 1, Autophagy HCS inactive and L major viab -6.
`CC1CCN(CCCCOc2ccc(C(=O)c3ccccc3)cc2)CC1` gave MT stabilize HCS 1, CHOP inhibitor 13, Dynein transport 0.16, Autophagy HCS inactive and L major viab 99*.
`NS(=O)(=O)c1ccc(NC(=O)COC(=O)/C(=C/c2cccs2)c2cccs2)cc1` gave MT stabilize HCS 3, CHOP inhibitor 10, Dynein transport 1.4, Autophagy HCS inactive, b-catenin transl -5 and L major viab -5.
Cc1cc(C)n2cc(CSc3nc4ccccc4s3)nc2n1 was read as MT stabilize HCS 4, CHOP inhibitor 42, Dynein transport 0.2, Autophagy HCS inactive, b-catenin transl -3 and L major viab 2.
For O=C(C[N+]1(CC#Cc2ccccc2)CCCCC1)c1ccc(Cl)cc1 the results were MT stabilize HCS 2, CHOP inhibitor 12, Dynein transport -0.62, Autophagy HCS inactive, b-catenin transl -2 and L major viab 52*.
`Cc1nc(N2CCCCC2C)c2c(C)c(C(=O)Nc3cccc(C(F)(F)F)c3)sc2n1` (stereo not given) gave MT stabilize HCS 2, CHOP inhibitor 80*, Dynein transport 2.5, Autophagy HCS inactive, b-catenin transl -2 and L major viab 67*.
Screening COc1ccc(C(=O)Oc2coc(CSc3nnc(NC(=O)c4cccs4)s3)cc2=O)cc1 returned MT stabilize HCS 6, CHOP inhibitor 53, Dynein transport 2.9, Autophagy HCS inactive, b-catenin transl -1 and L major viab 2.
Screening O=C(/C=C/c1ccc2c(c1)OCO2)NCCSCc1c(Cl)cccc1Cl returned MT stabilize HCS 7, CHOP inhibitor 12, Dynein transport 0.63, Autophagy HCS inactive, b-catenin transl 0 and L major viab 11.
Screening COc1ccccc1CC(=O)Nc1ccc(O)cc1C(=O)O returned MT stabilize HCS 2, CHOP inhibitor 15, Dynein transport -1.1, Autophagy HCS inactive, b-catenin transl -1 and L major viab -3.
Screening Cc1ccc(C(=O)NCc2ccco2)cc1S(=O)(=O)N1CCCCC1 returned MT stabilize HCS 4, CHOP inhibitor 60, Dynein transport 0.26, Autophagy HCS inactive, b-catenin transl 2 and L major viab 6.
COc1cccc(N2CCN(C3CC(=O)N(c4ccc(C)c(Cl)c4)C3=O)CC2)c1 (stereo not given) was read as MT stabilize HCS 4, CHOP inhibitor 55, Dynein transport -0.84, Autophagy HCS inactive, b-catenin transl -1 and L major viab -10.
For O=S(=O)(NC1c2cccc3cccc(c23)C1N1CCN(CCO)CC1)c1ccccc1 (stereo not given) the results were MT stabilize HCS 1, CHOP inhibitor 2, Dynein transport 0.67, Autophagy HCS inactive, b-catenin transl -5 and L major viab 71*.
Screening Cc1cccc(NC(=S)NC(C)C(c2cccs2)N2CCN(C)CC2)c1C (stereo not given) returned CHOP inhibitor -14, Dynein transport -0.55 and b-catenin transl 0.
Screening CN(C)CCN(Cc1ccco1)C(=O)c1cc2c(Cl)nc3ccccc3c2s1 returned MT stabilize HCS 3, CHOP inhibitor 56, Dynein transport -0.24, Autophagy HCS inactive, b-catenin transl 4 and L major viab 91*.
CCOC(=O)N1CCC(n2c(SCC(=O)NCCc3ccc(S(N)(=O)=O)cc3)nc3ccccc3c2=O)CC1 was read as MT stabilize HCS 2, CHOP inhibitor -15, Dynein transport 0.76, Autophagy HCS inactive, b-catenin transl -1 and L major viab 23.
Cc1ccc(NC(=O)NCC2CCN(Cc3cc(C)ccc3Cl)CC2)c(C)c1 was read as MT stabilize HCS 3, CHOP inhibitor 22, Dynein transport -0.26, Autophagy HCS inactive, b-catenin transl -2 and L major viab 25.
`CCOC(=O)c1[nH]c(COC(=O)CCOc2ccccc2OC)c(C(=O)OCC)c1C` gave MT stabilize HCS 1, CHOP inhibitor 36, Dynein transport -0.47, Autophagy HCS inactive, b-catenin transl 0 and L major viab -6.
For COc1ccccc1N1CCN(c2cc(=O)n(Cc3ccc(F)cc3)c(=O)[nH]2)CC1 the results were MT stabilize HCS 22*, CHOP inhibitor -4, Dynein transport -0.89, b-catenin transl 1 and L major viab -6.
Screening c1ccc(COc2ccc(OCCN3CCCCC3)cc2)cc1 returned MT stabilize HCS 2, CHOP inhibitor -17, Dynein transport -0.35, Autophagy HCS inactive, b-catenin transl 3 and L major viab 100*.
CC(NC(=O)CN(c1cccc(C(F)(F)F)c1)S(=O)(=O)c1ccc(Cl)c([N+](=O)[O-])c1)c1ccccc1 (stereo not given) was read as MT stabilize HCS 3, CHOP inhibitor -33, Dynein transport -1.6, Autophagy HCS inactive, b-catenin transl -1 and L major viab 50*.
For Cc1cccc(C)c1NC(=O)CSc1nnc(-c2ccco2)c(-c2ccco2)n1 the results were MT stabilize HCS 2, CHOP inhibitor -2, Dynein transport -0.13, Autophagy HCS inactive, b-catenin transl -1 and L major viab 83*.
For O=C(NCc1cccc(C(F)(F)F)c1)C1CC(c2ccccc2C(F)(F)F)=NO1 (stereo not given) the results were CHOP inhibitor 6, Dynein transport -0.63 and b-catenin transl 2.
Cc1ccc(S(=O)(=O)Nc2cccc3ncccc23)s1 was read as MT stabilize HCS 7, Dynein transport -1, Autophagy HCS inactive, b-catenin transl -4 and L major viab 100*.
Cc1cc([N+](=O)[O-])nn1CCCC(=O)Nc1cc(Oc2ccc(F)cc2)cc([N+](=O)[O-])c1 was read as MT stabilize HCS 3, CHOP inhibitor 70*, Dynein transport -0.43, Autophagy HCS inactive, b-catenin transl 2 and L major viab 5.
N#C/C(=N\Nc1ccc(F)cc1)C(=N)N1CCCCC1 was read as MT stabilize HCS 1, CHOP inhibitor 23, Dynein transport 0.008, Autophagy HCS inactive, b-catenin transl 0 and L major viab 78*.
CCOC(=O)c1cnc(-n2nc(C)cc2C)nc1NC(C)c1ccccc1 (stereo not given) was read as MT stabilize HCS 3, CHOP inhibitor 43, Dynein transport 0.86, Autophagy HCS inactive, b-catenin transl -1 and L major viab 96*.
